Laboratory results: ChEMBL document CHEMBL3085721, “Nonhydrolyzable ATP analogues as selective inhibitors of human NPP1: a combined computational/experimental study” (J Med Chem, 2013)
Activity calls are given as the source filed them. The calls are words filed in the database; no cut-off is given here.

Assays:
[1] = target: T1, Ectonucleotide pyrophosphatase/phosphodiesterase family member 1 (Homo sapiens, UniProt P22413); assay: Mixed type inhibition of human NPP1 expressed in COS7 cells assessed as production of p-nitrophenol using pnp-TMP as the substrate preincubated for 3 mins before substrate addition measured after 15 mins by Dixon/Cornish Bowden method; assay type: cell-based, COS-7; conditions: read-out: Ki(app)
T1 sequence (P22413 whole entry): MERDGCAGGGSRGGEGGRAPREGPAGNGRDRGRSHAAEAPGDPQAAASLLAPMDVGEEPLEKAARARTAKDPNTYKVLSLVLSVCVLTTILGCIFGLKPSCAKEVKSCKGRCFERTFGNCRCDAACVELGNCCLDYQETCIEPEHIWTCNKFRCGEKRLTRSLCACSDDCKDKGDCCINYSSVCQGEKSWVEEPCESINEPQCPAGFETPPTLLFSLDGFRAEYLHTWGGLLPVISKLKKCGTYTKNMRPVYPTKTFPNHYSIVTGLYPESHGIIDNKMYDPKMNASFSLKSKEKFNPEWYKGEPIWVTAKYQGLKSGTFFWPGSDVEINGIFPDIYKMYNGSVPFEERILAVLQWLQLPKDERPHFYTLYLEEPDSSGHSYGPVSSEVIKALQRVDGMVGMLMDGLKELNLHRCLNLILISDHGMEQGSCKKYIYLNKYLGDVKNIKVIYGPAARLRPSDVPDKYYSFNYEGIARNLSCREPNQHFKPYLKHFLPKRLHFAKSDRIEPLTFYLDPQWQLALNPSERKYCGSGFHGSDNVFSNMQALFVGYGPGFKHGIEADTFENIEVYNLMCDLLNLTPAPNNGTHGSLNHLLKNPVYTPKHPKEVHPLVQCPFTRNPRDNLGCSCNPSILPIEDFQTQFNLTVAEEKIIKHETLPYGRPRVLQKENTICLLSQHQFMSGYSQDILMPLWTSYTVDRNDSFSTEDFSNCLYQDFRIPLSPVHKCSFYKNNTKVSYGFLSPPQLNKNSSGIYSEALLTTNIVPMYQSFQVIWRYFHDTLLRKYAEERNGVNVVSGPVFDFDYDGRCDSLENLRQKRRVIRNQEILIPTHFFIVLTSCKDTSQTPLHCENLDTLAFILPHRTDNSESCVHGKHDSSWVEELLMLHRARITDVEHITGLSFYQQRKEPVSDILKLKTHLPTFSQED
Method in brief: (§1)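 Crude protein extract from COS-7 cells transiently transfected with human NPP1 (sonicated, debris cleared at 300g), preincubated 3 min at 37 °C with inhibitor (0, 25, 50, 100 μM) in 1 mM CaCl2, 140 mM NaCl, 5 mM KCl, 50 mM Tris pH 8.5. pnp-TMP (25, 50, 100 μM) added; p-nitrophenol read at 410 nm after 15 min. Ki,app and inhibition type from Dixon and Cornish-Bowden plots, three independent experiments.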

[2] = target: T2, Ectonucleoside triphosphate diphosphohydrolase 3 (Homo sapiens) (UniProt O75355); assay: Inhibition of human NTPDase3 assessed as amount of inorganic phosphate released using ATP as the substrate preincubated at 100 uM for 3 mins before substrate addition after 15 mins by malachite green reagent method
T2 sequence (whole entry): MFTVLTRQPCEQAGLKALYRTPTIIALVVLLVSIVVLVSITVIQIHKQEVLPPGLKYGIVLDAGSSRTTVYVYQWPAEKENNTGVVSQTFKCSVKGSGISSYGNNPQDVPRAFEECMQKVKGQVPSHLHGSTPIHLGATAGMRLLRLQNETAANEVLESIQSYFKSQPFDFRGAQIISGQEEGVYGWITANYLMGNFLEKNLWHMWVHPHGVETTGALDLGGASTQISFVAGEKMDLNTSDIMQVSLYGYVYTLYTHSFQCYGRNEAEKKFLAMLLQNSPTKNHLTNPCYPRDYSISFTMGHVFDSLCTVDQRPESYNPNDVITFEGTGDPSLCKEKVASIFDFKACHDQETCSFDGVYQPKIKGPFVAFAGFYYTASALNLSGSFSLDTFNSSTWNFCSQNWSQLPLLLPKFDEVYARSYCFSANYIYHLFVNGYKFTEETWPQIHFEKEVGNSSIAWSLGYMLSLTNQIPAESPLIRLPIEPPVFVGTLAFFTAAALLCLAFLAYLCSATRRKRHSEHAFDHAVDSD
Method in brief: (§2)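 Crude extracts of COS-7 cells transiently transfected with human NTPDase1, -2, -3 or -8, preincubated 3 min at 37 °C in Tris-Ringer medium pH 7.4 with analogue (final 100 μM). Started with 100 μM ATP, stopped after 15 min with malachite green; released Pi read at 630 nm. ATP alone set as 100%. Mean ± SD of 3−6 experiments in triplicate.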

[3] = target: T3, Ectonucleoside triphosphate diphosphohydrolase 8 (Homo sapiens) (UniProt Q5MY95); assay: Inhibition of human NTPDase8 assessed as amount of inorganic phosphate released using ATP as the substrate preincubated at 100 uM for 3 mins before substrate addition after 15 mins by malachite green reagent method; method in brief: as §2
T3 sequence (whole entry): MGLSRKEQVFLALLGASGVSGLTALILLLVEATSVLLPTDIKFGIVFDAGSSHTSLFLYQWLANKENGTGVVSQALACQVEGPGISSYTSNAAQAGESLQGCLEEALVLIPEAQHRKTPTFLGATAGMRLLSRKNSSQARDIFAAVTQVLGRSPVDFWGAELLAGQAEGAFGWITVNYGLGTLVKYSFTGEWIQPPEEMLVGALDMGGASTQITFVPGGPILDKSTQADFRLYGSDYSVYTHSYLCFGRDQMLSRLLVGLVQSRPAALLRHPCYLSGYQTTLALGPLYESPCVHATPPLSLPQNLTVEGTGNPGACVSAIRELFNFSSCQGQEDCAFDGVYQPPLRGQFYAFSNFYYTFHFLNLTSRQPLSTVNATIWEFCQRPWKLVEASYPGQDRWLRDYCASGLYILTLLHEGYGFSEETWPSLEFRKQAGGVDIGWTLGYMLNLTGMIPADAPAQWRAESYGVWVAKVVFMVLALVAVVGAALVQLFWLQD

[4] = target: T4, Ectonucleoside triphosphate diphosphohydrolase 1 (Homo sapiens) (UniProt P49961); assay: Inhibition of human NTPDase1 assessed as amount of inorganic phosphate released using ATP as the substrate preincubated at 100 uM for 3 mins before substrate addition after 15 mins by malachite green reagent method; method in brief: as §2
T4 sequence (whole entry): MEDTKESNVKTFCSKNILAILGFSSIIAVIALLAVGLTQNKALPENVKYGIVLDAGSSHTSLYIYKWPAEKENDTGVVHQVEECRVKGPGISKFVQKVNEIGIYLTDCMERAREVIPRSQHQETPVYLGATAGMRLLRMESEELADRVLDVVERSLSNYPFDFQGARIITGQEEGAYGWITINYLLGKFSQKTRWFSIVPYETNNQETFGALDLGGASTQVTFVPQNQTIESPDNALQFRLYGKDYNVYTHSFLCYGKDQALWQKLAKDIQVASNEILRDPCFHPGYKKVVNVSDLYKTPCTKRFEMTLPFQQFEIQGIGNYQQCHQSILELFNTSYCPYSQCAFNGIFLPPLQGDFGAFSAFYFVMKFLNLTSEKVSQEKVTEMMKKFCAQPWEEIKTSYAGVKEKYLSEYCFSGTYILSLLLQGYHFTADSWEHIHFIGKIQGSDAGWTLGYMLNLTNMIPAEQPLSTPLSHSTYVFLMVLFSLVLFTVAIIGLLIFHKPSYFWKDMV

[5] = target: T5, Ectonucleotide pyrophosphatase/phosphodiesterase family member 1 (Homo sapiens) (UniProt P22413); assay: Competitive inhibition of human NPP1 expressed in COS7 cells assessed as production of p-nitrophenol using pnp-TMP as the substrate preincubated at 25 to 100 uM for 3 mins before substrate addition measured after 15 mins by Dixon/Cornish Bowden method; assay type: cell-based; conditions: COS-7; method in brief: as §1
T5 sequence (whole entry): T1 sequence (P22413 whole entry)

[6] = target: T5, Ectonucleotide pyrophosphatase/phosphodiesterase family member 1 (Homo sapiens); assay: Inhibition of human NPP1 expressed in COS7 cells assessed as production of p-nitrophenol using pnp-TMP as the substrate preincubated at 100 uM for 3 mins before substrate addition measured after 15 mins […]; assay type: cell-based; conditions: COS-7
Method in brief: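 Crude extracts of COS-7 cells transiently transfected with human NPP1 or NPP3, preincubated 3 min at 37 °C in 1 mM CaCl2, 140 mM NaCl, 5 mM KCl, 50 mM Tris pH 8.5 with analogue at 100 μM. Reaction started with 100 μM pnp-TMP; p-nitrophenol at 410 nm after 15 min. Activity without analogue set as 100%. Mean ± SD of 3−6 experiments in triplicate.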

B[P@@](=O)(OC[C@H]1O[C@@H](n2cnc3c(N)ncnc32)[C@H](O)[C@@H]1O)OP(=O)(O)C(Cl)(Cl)P(=O)(O)O
Ki [1]: 18 µM
inhibition [2]: 50%
inhibition [3]: 30%
inhibition [4]: 50%
inhibition [5]: Active
inhibition [6]: 90%
